FID counter: displaces DNA intercalator in HCV helicase counter-screen; inhibition, % at 7.9 µM; 0.17% of 290,000 active; DNA fluorescent intercalator displacement, fluorescence; AID 1845; in the data active = inhibition above about 37%;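 note: 0% = vehicle and 100% = reference compound; higher means more ethidium bromide displaced from hairpin DNA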
FGF22 binding: binders of recombinant human FGF22 by thermal shift; Q9HCT0; SYPRO orange fluorescence; percent of sucrose octasulfate shift, DMSO zero; activity (Tm shift, normalised), % at 9.99 µM; 1.5% of 340,000 active; AID 651658;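 active = mean Tm shift, scaled 0 neutral to 100 positive control, at about 1.3% or above, every replicate too, limit read from the data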
Target sequence (Q9HCT0 whole entry, looked up): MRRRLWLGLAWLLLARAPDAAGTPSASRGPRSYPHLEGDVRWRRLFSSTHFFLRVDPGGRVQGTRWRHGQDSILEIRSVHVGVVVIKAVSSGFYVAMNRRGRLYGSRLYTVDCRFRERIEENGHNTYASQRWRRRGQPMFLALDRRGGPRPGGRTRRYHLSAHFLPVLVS
NR3A LBD binder: NR3A (human) ligand-binding domain modulation | Tm shift relative to glycine control, % at 25 µM | 2.5% of 340,000 active | AID 1259313 | NR3A LBD differential scanning fluorimetry, Tm shift; 0% = protein alone, 100% = glycine-bound protein;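 active = melting temperature shift of at least 10% of the positive control shift, at one fixed dose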
ZTA DNA inh: ZTA (EBV) inhibition in EBNA-1 counter-screen; ZTA-DNA binding, fluorescence polarization; inhibition, % at 11 µM; 0.15% of 320,000 active; AID 2234; in the data active = inhibition above about 33%
Target sequence (P03206 whole entry, looked up): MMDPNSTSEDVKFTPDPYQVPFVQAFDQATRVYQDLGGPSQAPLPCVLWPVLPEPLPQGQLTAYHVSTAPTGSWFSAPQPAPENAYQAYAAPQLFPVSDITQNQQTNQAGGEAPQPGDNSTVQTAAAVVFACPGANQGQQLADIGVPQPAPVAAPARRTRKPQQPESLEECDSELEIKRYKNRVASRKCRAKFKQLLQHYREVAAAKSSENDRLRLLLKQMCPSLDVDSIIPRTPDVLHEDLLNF
EBNA-1 inh: blocks EBNA-1 binding to DNA; EBNA-1 DNA binding, fluorescence polarization; inhibition, % at 14.8 µM; 0.34% of 300,000 active; in the data active = inhibition above about 28%
NS3 helicase inh: HCV NS3 helicase inhibition; NS3 helicase DNA unwinding, Cy5 molecular beacon fluorescence; inhibition, % at 10.9 µM; 0.56% of 290,000 active; AID 1800;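 active = inhibition above the mean of all tested compounds plus 3 SD, set per campaign, cut at about 35% in these data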;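 note: 0% = DMSO wells and 100% = thioflavine S control wells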
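Measured by: Cy5 fluorescence, 0 and 60 min reads / Assay system: NS3 helicase fragment of HCV / Control set: low DMSO, high thioflavine S at 110 µM / Times: 1 h reaction at 25 °C, ATP-initiated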
The depositor's hits bear a star; / = no result given. This is a sample that favours compounds with a hit; in the whole collection about 3.6% have one here.

SMILES	FID counter	FGF22 binding	NR3A LBD binder	ZTA DNA inh	EBNA-1 inh	NS3 helicase inh
Cc1ccc(SCc2c(C(=O)N/N=C/c3cccs3)nnn2-c2nonc2N)cc1	/	0	/	/	/	/
O=C(CCNC(=O)c1ccc([N+](=O)[O-])cc1)Nc1ccc(N2CCOCC2)cc1N1CCOCC1	-2	43*	-2	-20	-8	-1
CCN(C(=O)COC(=O)c1ccccc1O)c1nc2ccccc2s1	/	43*	1	/	/	/
C[C@H]1CN([C@@H](C)CO)C(=O)Cc2cc(NC(=O)Cc3ccccc3)ccc2O[C@@H]1CN(C)C(=O)Nc1cccc2ccccc12	/	-1	/	/	/	/
O=C(NCCc1ccc2c(c1)OCCO2)c1cc(F)cc(F)c1	-2	/	-5	3	-8	-2
CCCCNC(=O)CSc1nnc(-c2ccc(S(=O)(=O)N3CCCC3)cc2)n1C	-16	/	3	4	-4	5
C[C@H](CO)N1C[C@H](C)[C@@H](CN(C)Cc2ccccc2C(=O)O)Oc2cc(-c3ccc(C(=O)N(C)C)cc3)ccc2S1(=O)=O	/	0	/	/	/	/
CCCN(C)C[C@@H]1OCCCC[C@@H](C)Oc2ccc(NC(=O)CCC(F)(F)F)cc2C(=O)N([C@@H](C)CO)C[C@@H]1C	/	0	/	/	/	/
O=C(Nc1cccc(C(F)(F)F)c1)c1cccnc1NCCc1ccccc1	8	/	28*	-3	-2	-30
CCN(CC)C1=N/C(=C\c2ccc(OC)cc2)C(=O)N1c1ccccc1	-11	0	12*	-1	6	7
CC1=NN(c2ccccc2)C(=O)/C1=C/c1c(O)n(-c2ccc(F)c(Cl)c2)[nH]c1=O	41*	/	7	-2	-4	-2
O=S(=O)(N[C@@H]1CCCN(Cc2ccc(OCCO)cc2)C1)c1cc(C(F)(F)F)ccc1Cl	/	0	/	/	/	/
O=C(CN1C(=O)COc2ccccc21)NCCCN1CCN(c2ccccc2F)CC1	37*	0	0	-14	-7	23
COc1ccc(S(=O)(=O)N2CCc3ccccc3C2)cc1C(=O)O	-13	0	1	-20	-8	18
COc1ccc(S(=O)(=O)N(C)C[C@H]2OCCCC[C@H](C)Oc3ccc(NC(=O)Nc4c(C)noc4C)cc3C(=O)N([C@H](C)CO)C[C@H]2C)cc1	/	0	/	/	/	/
CC1CCCC(C)N1C(=C(Cl)Cl)C(=C1SCCS1)[N+](=O)[O-] (stereo not given)	2	43*	-8	0	-6	5
Cc1ccnc(NS(=O)(=O)c2ccc(NC(=O)c3ccc([N+](=O)[O-])s3)cc2)n1	-3	44*	-4	-6	-5	1
CCOC(=O)N1CCN(CC(=O)c2ccc3c(c2)CCN3C(C)=O)CC1	-6	0	2	4	8	2
COc1ccccc1CC(=O)NNC(=O)c1cccs1	1	44*	0	7	-1	0
COCC(=O)Nc1ccc2c(c1)C(=O)N(C)[C@H]1CC[C@@H](CC(=O)NCCc3ccncc3)O[C@H]1CO2	/	0	/	/	/	/
COc1ccc(C(=O)NC(=S)Nc2cccc(NC(=O)c3ccco3)c2)cc1[N+](=O)[O-]	8	/	12*	5	-2	2
O=C(NNC(=O)c1cccc2ccccc12)c1ccc(Cl)cc1Cl	/	1	23*	/	/	/
Cc1ccccc1C(=O)N/N=C1\SCC(=O)N1Cc1ccco1	-1	44*	0	6	4	-1
Cn1c(=O)c2cc(NC(=S)NCc3ccccc3F)ccc2n1Cc1cccc(C(F)(F)F)c1	/	3.9*	/	/	/	/
C[C@@]12C(=O)N(c3ccc(Br)cc3)C(=O)N1[C@@H]1c3ccccc3OC[C@@H]1[C@H]2c1ccccc1	/	1.5*	1	/	/	/
SMILES	FID counter	FGF22 binding	NR3A LBD binder	ZTA DNA inh	EBNA-1 inh	NS3 helicase inh
COc1ccc(NC(=O)CN(C)C(=O)c2cn(-c3ccccc3)nc2-c2ccc(Cl)cc2)cc1	/	0	27*	-9	-21	/
Cc1ccc(S(=O)(=O)Nc2ccc3c(c2)CC(=O)N([C@H](C)CO)C[C@H](C)[C@@H](CN(C)Cc2ccc(C(=O)O)cc2)O3)cc1	/	0	/	/	/	/
COc1ccc(C(=O)C(CCC(CNC(C)(C)C)C(=O)c2ccc(OC)cc2)CNC(C)(C)C)cc1 (stereo not given)	43*	/	10	6	8	-64
COc1ccc2c3c([nH]c2c1)[C@@H](CO)N(C(=O)c1ccccn1)CC31CN(S(C)(=O)=O)C1	/	0	/	/	/	/
O=c1oc(-c2ccc(O)c(O)c2)cc2cccc(O)c12	/	0	24*	/	/	/
COc1ccccc1NC(=O)C1=C(C)NC(=O)NC1c1ccccc1[N+](=O)[O-] (stereo not given)	-3	43*	-1	-10	7	5
CCNC(=O)C[C@@H]1CC[C@H]2[C@@H](COC[C@@H](O)CN2C(=O)C2CCOCC2)O1	/	0	/	/	/	/
C[C@H]1CN([C@@H](C)CO)C(=O)c2c(c3ccccc3n2C)-c2ccccc2CO[C@H]1CN(C)Cc1cccnc1	/	0	/	/	/	/
CNc1nc(=S)[nH]c2ccccc12	-10	0	2	7	0	6
COc1ccc(-n2c(C)c3c(OC)cccc(=O)c3c2C)cc1	-7	/	1	13	7	11
Cc1noc(C)c1S(=O)(=O)Nc1ccc2c(c1)CC(=O)N([C@@H](C)CO)C[C@@H](C)[C@H](CN(C)S(=O)(=O)c1ccccc1)O2	/	1	/	/	/	/
O=C(Nc1ccc(Cl)cc1)N1C[C@H]2[C@@H](c3ccccc31)[C@H](CO)N2C(=O)c1ccccn1	/	0	/	/	/	/
